Reference: ChEMBL document CHEMBL3272175, “Potential antitumor agents. 17. 9-Anilino-10-methylacridinium salts” (J Med Chem, 1976)

system: not listed separately; experiment: Dissociation constant, pKa of the compound; type: physicochemical

Row | Structure (SMILES) | pKa
1 | Cn1ccc(=N)c2ccccc21 | 12.4
2 | Cn1ccc(=N)cc1 | 12.5

system: L1210; experiment: Antitumor activity against mouse L1210 cells allografted in C3H/DBA2 F1 mouse assessed as increase in life span at optimum dose, ip qd administered for 5 days relative to control; type: functional
Procedure, shortened: (§1)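 Mice: C3H/DBA2 F1 hybrids, 18.5-22.5 g, inoculated ip with 10⁵ L1210 cells on day 1. Treatment ip daily for 5 days from 24 h later, dose in 0.2 ml water (suspended or dissolved). T/C = ratio of mean life spans, treated vs control; optimum dose gives maximum T/C.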

Row | Structure (SMILES) | T/C [%]
3 | CC(=O)Nc1ccc2c(c1)c(Nc1ccc(NS(C)(=O)=O)cc1)c1ccccc1[n+]2C | 181
4 | COc1cc(NS(C)(=O)=O)ccc1Nc1c2ccccc2[n+](C)c2ccccc12 | 172
5 | CC(=O)Nc1ccc2c(Nc3ccc(NS(C)(=O)=O)cc3)c3ccccc3[n+](C)c2c1 | 134
6 | CS(=O)(=O)Nc1ccc(Nc2c3ccccc3nc3cc(N)ccc23)cc1 | 178
7 | CC(=O)Nc1ccc2c(Nc3ccccc3)c3ccccc3[n+](C)c2c1 | 126
8 | CS(=O)(=O)Nc1ccc(Nc2c3ccccc3nc3ccc(Br)cc23)cc1 | 165
9 | CC(=O)Nc1ccc2c(c1)c(Nc1ccccc1)c1ccccc1[n+]2C | 158
10 | CS(=O)(=O)Nc1ccc(Nc2c3ccccc3nc3ccccc23)cc1 | 207
11 | COc1cc(NS(C)(=O)=O)ccc1Nc1c2ccccc2[n+](C)c2ccc(Br)cc12 | 158
12 | COc1cc(NS(C)(=O)=O)ccc1Nc1c2ccccc2[n+](C)c2ccc(Cl)cc12 | 179
13 | COc1cc(NS(C)(=O)=O)ccc1Nc1c2ccccc2nc2ccc(Br)cc12 | 219
14 | CS(=O)(=O)Nc1ccc(Nc2c3ccccc3nc3ccc(N)cc23)cc1 | 181
15 | COc1cc(NS(C)(=O)=O)ccc1Nc1c2ccccc2nc2ccccc12 [AMSACRINE] | 196
16 | CC(=O)Nc1cccc(Nc2c3ccccc3nc3ccccc23)c1 | 133
17 | C[n+]1c2ccccc2c(Nc2ccc(NS(C)(=O)=O)cc2)c2ccccc21 | 184
18 | Nc1cccc(Nc2c3ccccc3nc3ccccc23)c1 | 146
19 | C[n+]1c2ccccc2c(Nc2ccc(NS(C)(=O)=O)cc2)c2cc(N)ccc21 | 180

Row | Structure (SMILES) | T/C [%]
20 | CCS(=O)(=O)Nc1ccc(Nc2c3ccccc3[n+](C)c3ccc(Cl)cc23)c(OC)c1 | 166
21 | C[n+]1c2ccccc2c(Nc2ccc(NS(C)(=O)=O)cc2)c2ccc(N)cc21 | 167
22 | Nc1ccc(Nc2c3ccccc3nc3ccccc23)cc1 | 172
23 | C[n+]1c2ccccc2c(Nc2ccc(N)cc2)c2ccccc21 | 163
24 | CC(=O)Nc1cccc(Nc2c3ccccc3[n+](C)c3ccccc23)c1 | 132
25 | CCS(=O)(=O)Nc1ccc(Nc2c3ccccc3nc3ccccc23)cc1 | 183
26 | CC(=O)Nc1ccc2c(Nc3ccc(NS(C)(=O)=O)cc3)c3ccccc3nc2c1 | 147
27 | CC(=O)Nc1ccc2nc3ccccc3c(Nc3ccc(NS(C)(=O)=O)cc3)c2c1 | 214
28 | C[n+]1c2ccccc2c(Nc2ccccc2)c2cc(N)ccc21 | 162
29 | CCCS(=O)(=O)Nc1ccc(Nc2c3ccccc3nc3ccccc23)cc1 | 134
30 | C[n+]1c2ccccc2c(Nc2cccc(N)c2)c2ccccc21 | 137
31 | CS(=O)(=O)Nc1ccc(Nc2c3ccccc3nc3cc([N+](=O)[O-])ccc23)cc1 | 127
32 | C[n+]1c2ccccc2c(Nc2ccccc2)c2ccc(N)cc21 | 148
33 | COc1cc(NS(C)(=O)=O)ccc1Nc1c2ccccc2nc2ccc(Cl)cc12 | 172
34 | C[n+]1c2ccccc2c(Nc2ccc(NS(C)(=O)=O)cc2)c2cc(Br)ccc21 | 168
35 | CCS(=O)(=O)Nc1ccc(Nc2c3ccccc3[n+](C)c3ccccc23)cc1 | 166

system: L1210; experiment: Antitumor activity against mouse L1210 cells allografted in ip dosed C3H/DBA2 F1 mouse assessed as optimum dose required to increase in maximum life span administered as qd for 5 days; type: functional; procedure, shortened: as §1

Row | Structure (SMILES) | Activity [mg/kg/day]
36 | CC(=O)Nc1ccc2c(c1)c(Nc1ccc(NS(C)(=O)=O)cc1)c1ccccc1[n+]2C | 6
37 | C[n+]1c2ccccc2c(Nc2ccccc2)c2ccc([N+](=O)[O-])cc21 | >500
38 | NC(=O)c1ccc(Nc2c3ccccc3nc3ccccc23)cc1 | >500
39 | COc1cc(NS(C)(=O)=O)ccc1Nc1c2ccccc2[n+](C)c2ccccc12 | 12
40 | CC(=O)Nc1ccc2c(Nc3ccc(NS(C)(=O)=O)cc3)c3ccccc3[n+](C)c2c1 | 15
41 | CS(=O)(=O)Nc1ccc(Nc2c3ccccc3nc3cc(N)ccc23)cc1 | 25
42 | CC(=O)Nc1ccc2c(Nc3ccccc3)c3ccccc3[n+](C)c2c1 | 50
43 | CS(=O)(=O)Nc1ccc(Nc2c3ccccc3nc3ccc(Br)cc23)cc1 | 35
44 | CC(=O)Nc1ccc2c(c1)c(Nc1ccccc1)c1ccccc1[n+]2C | 22
45 | CS(=O)(=O)Nc1ccc(Nc2c3ccccc3nc3ccccc23)cc1 | 45
46 | CCCCS(=O)(=O)Nc1ccc(Nc2c3ccccc3nc3ccccc23)cc1 | >500
47 | CCCS(=O)(=O)Nc1ccc(Nc2c3ccccc3[n+](C)c3ccccc23)cc1 | >500
48 | COc1cc(NS(C)(=O)=O)ccc1Nc1c2ccccc2[n+](C)c2ccc(Br)cc12 | 12
49 | COc1cc(NS(C)(=O)=O)ccc1Nc1c2ccccc2[n+](C)c2ccc(Cl)cc12 | 12
50 | COc1cc(NS(C)(=O)=O)ccc1Nc1c2ccccc2nc2ccc(Br)cc12 | 6
51 | C[n+]1c2ccccc2c(Nc2ccccc2)c2ccccc21 | >500
52 | CS(=O)(=O)Nc1ccc(Nc2c3ccccc3nc3ccc(N)cc23)cc1 | 2.5
53 | COc1cc(NS(C)(=O)=O)ccc1Nc1c2ccccc2nc2ccccc12 [AMSACRINE] | 12
54 | CC(=O)Nc1cccc(Nc2c3ccccc3nc3ccccc23)c1 | 30
55 | C[n+]1c2ccccc2c(Nc2ccc(NS(C)(=O)=O)cc2)c2ccccc21 | 95
56 | C[n+]1c2ccccc2c(Nc2ccc(S(N)(=O)=O)cc2)c2ccccc21 | >500
57 | CCCCS(=O)(=O)Nc1ccc(Nc2c3ccccc3[n+](C)c3ccccc23)cc1 | >500

Row | Structure (SMILES) | Activity [mg/kg/day]
58 | Nc1cccc(Nc2c3ccccc3nc3ccccc23)c1 | 40
59 | NS(=O)(=O)c1ccc(Nc2c3ccccc3nc3ccccc23)cc1 | >500
60 | C[n+]1c2ccccc2c(Nc2ccc(NS(C)(=O)=O)cc2)c2cc(N)ccc21 | 1.25
61 | CCS(=O)(=O)Nc1ccc(Nc2c3ccccc3[n+](C)c3ccc(Cl)cc23)c(OC)c1 | 60
62 | C[n+]1c2ccccc2c(Nc2ccc(NS(C)(=O)=O)cc2)c2ccc(N)cc21 | 5
63 | Nc1ccc(Nc2c3ccccc3nc3ccccc23)cc1 | 33
64 | C[n+]1c2ccccc2c(Nc2ccc(N)cc2)c2ccccc21 | 75
65 | CC(=O)Nc1cccc(Nc2c3ccccc3[n+](C)c3ccccc23)c1 | 67
66 | C[n+]1c2ccccc2c(Nc2ccc(NS(C)(=O)=O)cc2)c2ccc([N+](=O)[O-])cc21 | >500
67 | CCS(=O)(=O)Nc1ccc(Nc2c3ccccc3nc3ccccc23)cc1 | 150
68 | CC(=O)Nc1ccc2c(Nc3ccc(NS(C)(=O)=O)cc3)c3ccccc3nc2c1 | 375
69 | CC(=O)Nc1ccc2nc3ccccc3c(Nc3ccc(NS(C)(=O)=O)cc3)c2c1 | 13
70 | C[n+]1c2ccccc2c(Nc2ccccc2)c2cc(N)ccc21 | 14
71 | CCCS(=O)(=O)Nc1ccc(Nc2c3ccccc3nc3ccccc23)cc1 | 225
72 | C[n+]1c2ccccc2c(Nc2cccc(N)c2)c2ccccc21 | 120
73 | c1ccc(Nc2c3ccccc3nc3ccccc23)cc1 | >500
74 | CS(=O)(=O)Nc1ccc(Nc2c3ccccc3nc3cc([N+](=O)[O-])ccc23)cc1 | 250
75 | C[n+]1c2ccccc2c(Nc2ccccc2)c2ccc(N)cc21 | 20
76 | C[n+]1c2ccccc2c(Nc2ccc(C(N)=O)cc2)c2ccccc21 | >500
77 | COc1cc(NS(C)(=O)=O)ccc1Nc1c2ccccc2nc2ccc(Cl)cc12 | 10
78 | C[n+]1c2ccccc2c(Nc2ccc(NS(C)(=O)=O)cc2)c2cc(Br)ccc21 | 47
79 | CCS(=O)(=O)Nc1ccc(Nc2c3ccccc3[n+](C)c3ccccc23)cc1 | 110
